{"source": "ChEMBL document CHEMBL5126600", "about": "“Discovery of the First-in-Class G9a/GLP Covalent Inhibitors” (J Med Chem, 2022)", "key": {"[1]": {"molecular_target": "Histone-lysine N-methyltransferase EHMT1 (Homo sapiens) (UniProt Q9H9B1)", "experiment": "Inhibition of human GLP (982 to 1266 residues) assessed as covalent modification by measuring GLP adduct formation by mass spectrometry", "details": "time <= 120.0 min, TDE = time-dependent effect", "in_short": "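Purified G9a or GLP catalytic domain (5 μM) in 50 mM Tris-HCl pH 7.5, 150 mM NaCl incubated with 50 μM compound or DMSO at room temperature (1 h, or 30 and 60 min in time course); intact mass by ESI LC/MS-TOF; adduct % = adduct/(protein + adduct) × 100.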"}, "[2]": {"molecular_target": "Histone-arginine methyltransferase CARM1 (Homo sapiens) (UniProt Q86X55)", "sequence (Q86X55 whole entry, the tested form may be a part)": "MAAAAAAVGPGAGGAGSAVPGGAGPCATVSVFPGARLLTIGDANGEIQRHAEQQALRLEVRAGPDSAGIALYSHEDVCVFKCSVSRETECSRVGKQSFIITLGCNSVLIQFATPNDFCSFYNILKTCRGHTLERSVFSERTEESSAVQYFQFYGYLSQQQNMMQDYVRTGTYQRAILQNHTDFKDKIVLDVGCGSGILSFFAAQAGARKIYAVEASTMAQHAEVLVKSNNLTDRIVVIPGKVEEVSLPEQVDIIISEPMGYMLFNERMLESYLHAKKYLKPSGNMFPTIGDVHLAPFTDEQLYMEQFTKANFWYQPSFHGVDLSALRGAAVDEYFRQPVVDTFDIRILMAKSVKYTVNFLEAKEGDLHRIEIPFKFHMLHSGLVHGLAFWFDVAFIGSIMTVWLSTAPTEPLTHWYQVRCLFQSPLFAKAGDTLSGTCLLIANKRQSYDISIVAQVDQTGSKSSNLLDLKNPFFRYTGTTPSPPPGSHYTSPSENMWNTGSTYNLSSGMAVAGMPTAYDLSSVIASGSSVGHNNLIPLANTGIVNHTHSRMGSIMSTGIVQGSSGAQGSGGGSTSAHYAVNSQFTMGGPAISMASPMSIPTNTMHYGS", "experiment": "Inhibition of N-terminal GST-tagged PRMT4 (2 to 608 residues)(unknown origin) expressed in Escherichia coli at 1 uM using 3H-SAM as a substrate relative to control", "in_short": "(§1)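 Contracted 3H-SAM methyl-transfer scintillation proximity assay against a panel of methyltransferases; compound tested at 1 μM in duplicate; inhibition expressed as percent of control enzyme activity.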"}, "[3]": {"molecular_target": "PRMT5/MEP50 complex (Homo sapiens) (UniProt O14744+Q9BQA1)", "experiment": "Inhibition of recombinant human N-terminal Flag-tagged PRMT5 (2 to 637 residues)/N-terminal His-tagged MEP50 (2 to 342 residues) expressed in baculovirus expression system at 1 uM using 3H-SAM as a substrate relative to control", "in_short": "as §1"}, "[4]": {"molecular_target": "Protein arginine N-methyltransferase 3 (Homo sapiens) (UniProt O60678)", "sequence (O60678 2-531 limits assumed)": "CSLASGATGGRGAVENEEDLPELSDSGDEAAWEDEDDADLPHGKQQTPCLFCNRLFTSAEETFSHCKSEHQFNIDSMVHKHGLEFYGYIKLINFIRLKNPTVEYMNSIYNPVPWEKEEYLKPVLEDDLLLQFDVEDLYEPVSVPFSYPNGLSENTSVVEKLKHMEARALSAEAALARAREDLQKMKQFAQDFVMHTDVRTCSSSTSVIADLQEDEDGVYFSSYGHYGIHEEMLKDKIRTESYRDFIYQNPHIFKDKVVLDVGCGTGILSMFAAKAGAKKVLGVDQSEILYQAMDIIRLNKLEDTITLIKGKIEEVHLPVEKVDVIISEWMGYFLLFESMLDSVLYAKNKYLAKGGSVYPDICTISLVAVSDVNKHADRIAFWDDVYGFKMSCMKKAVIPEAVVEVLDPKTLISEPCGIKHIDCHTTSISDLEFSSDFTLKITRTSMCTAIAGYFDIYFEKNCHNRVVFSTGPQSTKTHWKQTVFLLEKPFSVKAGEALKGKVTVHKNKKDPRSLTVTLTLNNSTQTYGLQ", "experiment": "Inhibition of N-terminal His-tagged PRMT3 (2 to 531 residues)(unknown origin) expressed in Escherichia coli at 1 uM using 3H-SAM as a substrate relative to control", "in_short": "as §1"}, "[5]": {"molecular_target": "Histone-lysine N-methyltransferase SETD7 (Homo sapiens) (UniProt Q8WTS6)", "sequence (Q8WTS6 whole entry, the tested form may be a part)": "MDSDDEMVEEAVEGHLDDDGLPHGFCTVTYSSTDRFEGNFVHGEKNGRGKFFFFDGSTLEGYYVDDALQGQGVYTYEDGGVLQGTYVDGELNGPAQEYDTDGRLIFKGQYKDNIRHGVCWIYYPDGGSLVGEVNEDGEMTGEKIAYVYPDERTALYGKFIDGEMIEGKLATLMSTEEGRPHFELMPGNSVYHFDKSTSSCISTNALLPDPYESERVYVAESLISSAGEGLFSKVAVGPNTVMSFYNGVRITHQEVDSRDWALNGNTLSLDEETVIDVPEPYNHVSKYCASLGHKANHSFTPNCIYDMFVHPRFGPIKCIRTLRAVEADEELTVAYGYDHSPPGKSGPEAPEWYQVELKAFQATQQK", "experiment": "Inhibition of N-terminal and GST-tagged C-terminal His-tagged SET7/9 (2 to 366 residues) (unknown origin) expressed in Escherichia coli at 1 uM using 3H-SAM as a substrate relative to control", "in_short": "as §1"}, "[6]": {"molecular_target": "Histone-lysine N-methyltransferase 2A (Homo sapiens) (UniProt Q03164)", "experiment": "Inhibition of N-terminal His-tagged MLL1 (3745 to 3969 residues) (unknown origin) expressed in Escherichia coli at 1 uM using 3H-SAM as a substrate relative to control", "in_short": "as §1"}, "[7]": {"molecular_target": "Histone-lysine N-methyltransferase NSD2 (Homo sapiens) (UniProt O96028)", "sequence (O96028 whole entry, the tested form may be a part)": "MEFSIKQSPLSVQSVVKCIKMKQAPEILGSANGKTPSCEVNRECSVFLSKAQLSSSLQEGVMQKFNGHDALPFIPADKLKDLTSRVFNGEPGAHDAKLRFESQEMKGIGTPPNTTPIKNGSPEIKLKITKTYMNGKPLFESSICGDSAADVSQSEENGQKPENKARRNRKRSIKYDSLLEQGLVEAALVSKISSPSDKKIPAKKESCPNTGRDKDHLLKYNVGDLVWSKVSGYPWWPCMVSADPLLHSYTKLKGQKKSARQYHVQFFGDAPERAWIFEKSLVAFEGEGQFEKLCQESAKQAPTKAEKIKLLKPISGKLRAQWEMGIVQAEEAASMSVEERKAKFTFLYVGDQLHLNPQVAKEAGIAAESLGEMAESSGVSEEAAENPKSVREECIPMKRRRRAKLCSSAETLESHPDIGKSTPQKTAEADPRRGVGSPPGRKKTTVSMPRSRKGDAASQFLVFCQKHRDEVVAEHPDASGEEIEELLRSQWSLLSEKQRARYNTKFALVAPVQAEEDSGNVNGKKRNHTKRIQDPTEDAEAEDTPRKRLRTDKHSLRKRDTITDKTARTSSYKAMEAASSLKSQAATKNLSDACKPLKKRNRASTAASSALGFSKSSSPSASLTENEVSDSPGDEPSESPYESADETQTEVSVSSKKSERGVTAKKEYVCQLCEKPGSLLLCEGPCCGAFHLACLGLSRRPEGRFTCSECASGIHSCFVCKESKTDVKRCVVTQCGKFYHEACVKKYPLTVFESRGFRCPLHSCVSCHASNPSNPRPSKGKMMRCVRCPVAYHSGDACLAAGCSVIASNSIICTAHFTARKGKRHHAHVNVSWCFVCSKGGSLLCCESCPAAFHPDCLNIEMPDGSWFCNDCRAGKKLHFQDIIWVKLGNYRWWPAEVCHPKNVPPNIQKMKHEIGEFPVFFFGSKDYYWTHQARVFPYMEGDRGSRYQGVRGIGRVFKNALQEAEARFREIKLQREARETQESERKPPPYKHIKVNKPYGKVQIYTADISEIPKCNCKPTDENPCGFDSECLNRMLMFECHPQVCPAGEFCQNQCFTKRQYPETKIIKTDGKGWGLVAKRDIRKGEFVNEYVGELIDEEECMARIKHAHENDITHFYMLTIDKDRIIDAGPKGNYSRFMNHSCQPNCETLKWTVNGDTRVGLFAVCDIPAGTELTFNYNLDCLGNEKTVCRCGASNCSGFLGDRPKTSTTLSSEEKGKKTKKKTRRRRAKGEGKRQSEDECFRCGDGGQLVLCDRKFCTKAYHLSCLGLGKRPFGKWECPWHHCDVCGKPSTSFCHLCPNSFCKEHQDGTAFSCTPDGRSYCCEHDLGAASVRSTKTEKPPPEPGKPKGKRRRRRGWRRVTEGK", "experiment": "Inhibition of NSD2 (2 to 1365 residues) (unknown origin) at 1 uM expressed in baculovirus expression system using 3H-SAM as a substrate relative to control", "in_short": "as §1"}, "[8]": {"molecular_target": "Protein arginine N-methyltransferase 7 (Homo sapiens) (UniProt Q9NVM4)", "sequence (Q9NVM4 whole entry, the tested form may be a part)": "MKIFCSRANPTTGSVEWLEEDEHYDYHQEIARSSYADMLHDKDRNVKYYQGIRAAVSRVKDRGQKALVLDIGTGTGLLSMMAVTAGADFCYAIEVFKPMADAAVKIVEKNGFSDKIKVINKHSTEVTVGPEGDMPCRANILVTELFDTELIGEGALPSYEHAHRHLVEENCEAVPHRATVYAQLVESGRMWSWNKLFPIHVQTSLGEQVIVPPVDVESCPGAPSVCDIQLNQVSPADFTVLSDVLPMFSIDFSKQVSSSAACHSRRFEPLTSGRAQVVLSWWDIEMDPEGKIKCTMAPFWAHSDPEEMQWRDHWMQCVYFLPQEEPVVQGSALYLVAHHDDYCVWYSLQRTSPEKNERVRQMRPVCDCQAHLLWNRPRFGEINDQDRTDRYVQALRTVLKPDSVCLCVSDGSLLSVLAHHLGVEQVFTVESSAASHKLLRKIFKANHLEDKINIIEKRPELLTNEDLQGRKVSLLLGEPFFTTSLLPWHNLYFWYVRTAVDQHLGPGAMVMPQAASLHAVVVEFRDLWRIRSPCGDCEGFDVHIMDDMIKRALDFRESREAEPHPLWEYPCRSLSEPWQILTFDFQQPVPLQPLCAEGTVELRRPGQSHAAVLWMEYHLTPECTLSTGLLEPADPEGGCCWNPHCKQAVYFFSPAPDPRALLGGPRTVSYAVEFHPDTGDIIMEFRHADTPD", "experiment": "Inhibition of N-terminal His-tagged full-length recombinant human PRMT7 (2 to 692 residues) expressed in baculovirus expression system at 1 uM using 3H-SAM as a substrate relative to control", "in_short": "as §1"}, "MDA-MB-231": {"tested_on": "MDA-MB-231", "experiment": "Down regulation of H3K9 dimethylation in human MDA-MB-231 cells after 24 to 72 hrs by Western blot analysis", "type": "functional, cell-based", "details": "dose 0.2-5 µM, time lower […], time upper 72.0 hrs, DDE = dose-dependent effect"}, "[9]": {"molecular_target": "T1, Histone-lysine N-methyltransferase EHMT1 (Homo sapiens, UniProt Q9H9B1)", "T1 sequence (Q9H9B1 whole entry)": "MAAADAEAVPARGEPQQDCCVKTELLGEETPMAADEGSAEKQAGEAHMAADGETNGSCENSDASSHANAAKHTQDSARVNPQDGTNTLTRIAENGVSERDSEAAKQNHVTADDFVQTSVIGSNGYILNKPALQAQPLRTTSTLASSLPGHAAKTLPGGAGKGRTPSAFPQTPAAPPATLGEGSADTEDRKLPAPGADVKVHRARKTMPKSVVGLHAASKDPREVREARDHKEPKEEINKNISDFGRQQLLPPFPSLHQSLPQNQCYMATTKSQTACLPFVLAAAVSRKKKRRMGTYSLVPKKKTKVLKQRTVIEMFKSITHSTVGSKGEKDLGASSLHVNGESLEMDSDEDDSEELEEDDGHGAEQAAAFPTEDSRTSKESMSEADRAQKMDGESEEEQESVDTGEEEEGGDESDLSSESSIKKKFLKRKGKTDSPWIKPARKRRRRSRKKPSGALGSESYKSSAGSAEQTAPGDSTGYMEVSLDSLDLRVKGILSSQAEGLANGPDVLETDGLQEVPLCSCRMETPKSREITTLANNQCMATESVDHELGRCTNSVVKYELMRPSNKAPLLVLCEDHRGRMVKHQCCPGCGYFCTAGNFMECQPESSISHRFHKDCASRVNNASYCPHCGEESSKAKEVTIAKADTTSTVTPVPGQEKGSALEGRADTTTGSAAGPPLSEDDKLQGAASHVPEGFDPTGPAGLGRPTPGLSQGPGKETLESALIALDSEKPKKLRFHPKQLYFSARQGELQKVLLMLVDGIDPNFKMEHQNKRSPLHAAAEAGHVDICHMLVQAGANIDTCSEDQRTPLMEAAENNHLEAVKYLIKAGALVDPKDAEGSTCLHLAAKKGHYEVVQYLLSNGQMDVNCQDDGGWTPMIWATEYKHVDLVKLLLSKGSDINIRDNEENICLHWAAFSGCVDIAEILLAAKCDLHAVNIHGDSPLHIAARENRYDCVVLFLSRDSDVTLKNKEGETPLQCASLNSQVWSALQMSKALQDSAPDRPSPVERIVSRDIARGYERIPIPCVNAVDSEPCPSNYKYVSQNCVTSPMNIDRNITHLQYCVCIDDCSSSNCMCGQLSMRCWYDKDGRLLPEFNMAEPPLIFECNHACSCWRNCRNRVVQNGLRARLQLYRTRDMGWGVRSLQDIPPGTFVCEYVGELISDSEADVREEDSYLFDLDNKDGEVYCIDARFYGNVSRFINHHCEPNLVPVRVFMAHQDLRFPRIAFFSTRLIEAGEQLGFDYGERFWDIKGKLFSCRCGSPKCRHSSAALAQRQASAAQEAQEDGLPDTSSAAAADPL", "experiment": "Inhibition of human GLP (982 to 1266 residues) using H3 peptide as substrate measured upto 45 mins in presence of SAM cofactor", "in_short": "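Contracted scintillation proximity assay following 3H-methyl transfer from SAM (1 μM) to H3 peptide (0.05 μM) by G9a or GLP (5 nM each), with preincubation times of 5, 15 or 45 min; four replicates.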"}}, "data": [{"smiles": "C=CC(=O)Nc1cc(NC2CCN(C(C)C)CC2)c2cc(OC)c(OCCCN3CCCC3)cc2n1", "values": [{"measurement": "inhibition", "setting": "[1]", "result": "Tde"}, {"measurement": "inhibition", "setting": "[2]", "result": "< 50", "unit": "%"}, {"measurement": "inhibition", "setting": "[3]", "result": "< 50", "unit": "%"}, {"measurement": "inhibition", "setting": "[4]", "result": "< 50", "unit": "%"}, {"measurement": "inhibition", "setting": "[5]", "result": "< 50", "unit": "%"}, {"measurement": "inhibition", "setting": "[6]", "result": "< 50", "unit": "%"}, {"measurement": "inhibition", "setting": "[7]", "result": "< 50", "unit": "%"}, {"measurement": "inhibition", "setting": "[8]", "result": "< 50", "unit": "%"}, {"measurement": "Activity", "setting": "MDA-MB-231", "result": "Dde"}, {"measurement": "IC50", "setting": "[9]", "result": 140, "unit": "nM"}]}]}
